Calls of active or inactive are those of the source. The rule behind the calls is not given here.
How the values were obtained:
[1] = (§1) Inhibition of recombinant human wild-type His6-tagged PDE4D7 UCR1 domain (S129 residues) expressed in baculovirus infected Sf9 insect cells using cAMP as substrate preincubated for 5 to 10 mins followed by substrate addition and measured for 10 mins by yeast myokinase/pyruvate kinase/lactate dehydrogenase-coupled fluorescence assay
Homo sapiens [2] = species on record: Homo sapiens; experiment: Selectivity ratio of IC50 for recombinant human His6-tagged PDE4B1 UCR1 S133D mutant expressed in baculovirus infected Sf9 insect cells to IC50 for recombinant human His6-tagged PDE4D7 UCR1 S129D mutant expressed in baculovirus infected Sf9 insect cells
[3] = target: 3',5'-cyclic-AMP phosphodiesterase 4B (Homo sapiens, UniProt Q07343, S133D); experiment: as §1, with “human” for “human wild-type”, “PDE4B1” for “PDE4D7”, “S133D mutant” for “domain (S129 residues)”
[4] = as §1, with “human” for “human wild-type”, “S129D mutant” for “domain (S129 residues)”
Homo sapiens [5] = species on record: Homo sapiens; experiment: Selectivity ratio of IC50 for recombinant human wild-type His6-tagged PDE4D7 UCR1 domain (S129 residues) expressed in baculovirus infected Sf9 insect cells to IC50 for recombinant human His6-tagged PDE4D7 UCR1 S129D mutant expressed in baculovirus infected Sf9 insect cells
Mus musculus [6] = experiment: Memory enhancement effect in ICR mouse assessed as improvement in novel object discrimination at 0.1 mg/kg, ip […] measured for 5 mins by open field test; type: functional, organism-based
Summary of the method: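 Male ICR mice (25–30 g) in open field box; habituation 10 min day 1, training with two identical objects 5 min day 2, test with familiar and novel object 5 min day 3 (24 h delay). Exploration times recorded; discrimination index d2 = (b − a)/(a + b). Oral dosing in 5% DMSO, 5% Solutol in PBS; rolipram given parenterally.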

Mus musculus [7] = experiment: Induction of emesis in ICR mouse assessed as reduction in ketamine/xylazine-induced duration of anesthesia at 0.1 mg/kg, ip pretreated for 15 mins followed by ketamine/xylazine addition; type: organism-based; details: in vivo
Summary of the method: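 Male ICR mice, 25–30 g. Test agents given by oral gavage in 5% DMSO, 5% Solutol in PBS, or rolipram IP; ketamine (80 mg/kg) plus xylazine (10 mg/kg) IP given 30 min after PO or 15 min after IP dosing. Endpoint: time from loss to return of righting reflex.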

Mus musculus [8] = experiment: Memory enhancement effect in ICR mouse assessed as improvement in novel object discrimination at 3 to 30 mg/kg, po administered via gavage measured for 5 mins by open field test; type: functional, organism-based
Summary of the method: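 Male ICR mice (25–30 g), dosed by oral gavage in 5% DMSO, 5% Solutol in PBS. Three phases in an open field box: 10 min habituation on day 1, 5 min training with identical objects on day 2, 5 min test with familiar and novel objects on day 3 (24 h delay). Exploration times recorded; discrimination index d2 = (b − a)/(a + b).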

[9] = Stability in mouse liver microsomes assessed as parent compound remaining at 1 uM measured after 30 mins by LC-MS/MS analysis; type: ADME, Microsome; details: read-out: Stability
Summary of the method: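 Liver microsome stability run by a contract lab using standard protocols. Parent compound remaining measured after 30 min incubation.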

[10] = Protein binding in human plasma; type: ADME, cell-free
[11] = Protein binding in dog plasma; type: ADME, cell-free, Canis lupus familiaris; details: read-out: PPB
[12] = Protein binding in rat plasma; type: ADME, cell-free; details: read-out: PPB
[13] = Protein binding in mouse plasma; type: ADME, cell-free; details: read-out: PPB
Cytochrome P450 3A4 = Cytochrome P450 3A4 (Homo sapiens, UniProt P08684); experiment: Inhibition of CYP3A4 (unknown origin) by fluorescence-based assay; type: ADME
Summary of the method: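 CYP inhibition run with a fluorescent substrate by a contract laboratory under standard protocols; IC50 reported.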

[14] = as §1, with “human” for “human wild-type”, “S129D mutant” for “domain (S129 residues)”, “assay relative to control” for “assay”
[15] = Aqueous kinetic solubility of the compound in pH 7.4 PBS buffer at 100 uM measured after 1 hr; type: physicochemical; details: pH 7.4, 1 h

Sequence of 3',5'-cyclic-AMP phosphodiesterase 4B (Q07343 whole entry S133D): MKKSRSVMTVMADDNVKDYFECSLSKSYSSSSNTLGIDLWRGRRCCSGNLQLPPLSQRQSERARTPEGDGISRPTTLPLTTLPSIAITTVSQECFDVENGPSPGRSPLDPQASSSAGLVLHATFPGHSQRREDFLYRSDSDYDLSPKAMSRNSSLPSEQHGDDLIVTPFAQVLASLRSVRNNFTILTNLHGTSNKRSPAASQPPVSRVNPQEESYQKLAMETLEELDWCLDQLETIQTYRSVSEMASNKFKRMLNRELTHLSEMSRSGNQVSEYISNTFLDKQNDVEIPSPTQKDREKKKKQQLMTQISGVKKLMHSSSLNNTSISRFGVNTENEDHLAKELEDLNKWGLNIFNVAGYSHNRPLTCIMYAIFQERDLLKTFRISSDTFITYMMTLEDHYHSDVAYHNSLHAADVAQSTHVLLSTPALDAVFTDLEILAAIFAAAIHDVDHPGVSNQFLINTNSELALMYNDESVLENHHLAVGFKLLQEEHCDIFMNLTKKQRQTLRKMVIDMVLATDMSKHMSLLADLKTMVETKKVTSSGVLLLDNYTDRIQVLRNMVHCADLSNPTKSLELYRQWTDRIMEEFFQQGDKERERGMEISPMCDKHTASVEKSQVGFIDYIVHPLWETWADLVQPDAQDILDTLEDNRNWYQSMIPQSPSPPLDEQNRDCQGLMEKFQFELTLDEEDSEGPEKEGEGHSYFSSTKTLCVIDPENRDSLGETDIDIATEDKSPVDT
Sequence of Cytochrome P450 3A4 (P08684 whole entry): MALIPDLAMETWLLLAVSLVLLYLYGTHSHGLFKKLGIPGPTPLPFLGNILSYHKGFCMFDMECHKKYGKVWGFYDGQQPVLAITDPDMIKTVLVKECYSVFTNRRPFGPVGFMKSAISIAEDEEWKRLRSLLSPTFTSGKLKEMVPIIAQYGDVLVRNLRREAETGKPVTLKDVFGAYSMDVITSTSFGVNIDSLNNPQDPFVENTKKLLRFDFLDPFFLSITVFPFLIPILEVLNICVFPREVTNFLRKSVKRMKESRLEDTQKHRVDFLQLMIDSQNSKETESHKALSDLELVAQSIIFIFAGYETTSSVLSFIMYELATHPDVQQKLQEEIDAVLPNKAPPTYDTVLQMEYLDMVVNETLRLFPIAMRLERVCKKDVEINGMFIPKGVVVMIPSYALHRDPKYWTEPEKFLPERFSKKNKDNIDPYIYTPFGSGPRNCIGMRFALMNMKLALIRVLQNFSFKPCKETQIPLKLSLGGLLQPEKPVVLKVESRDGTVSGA

Row | Compound | IC50 [1] | Ratio IC50 (Homo sapiens [2]) | IC50 [3] | IC50 [4] | Ratio IC50 (Homo sapiens [5]) | also measured
1 | CCc1nc(Nc2ccc(C(C)C(=O)O)cc2)nc(-c2cccc(Cl)c2)n1 (stereo not drawn) | > 10000 nM | 11 | 1090 nM | 96 nM |  | 
2 | CCc1cc(Nc2ccc(CCO)cc2)nc(-c2cccc(Cl)c2)n1 | 149 nM |  | 57 nM | 1.1 nM |  | 
3 | OCCc1cccc(Nc2cc(-c3cccc(Cl)c3)nc3c2CCC3)c1 | 6320 nM |  | 1420 nM | 226 nM |  | 
4 | NC(=O)Cc1ccc(S(=O)(=O)c2cc(-c3cccc(Cl)c3)nc3c2CCC3)cc1 |  |  | 3830 nM | 475 nM |  | 
5 | NC(=O)Cc1ccc(Nc2cc(-c3cccc(Cl)c3)nc3c2CCC3)cc1 | 1660 nM | 3 | 136 nM | 42.1 nM | 40 | 
6 | CCc1cc(Nc2ccc(CC(N)=O)cc2)nc(-c2cccc(Cl)c2)n1 | 146 nM | 17 | 43 nM | 2.6 nM | 56 | 
7 | CCc1cc(Oc2ccc(CC(N)=O)cc2)nc(-c2cccc(Cl)c2)n1 | 2430 nM |  | 953 nM | 35 nM |  | 
8 | CNC(=O)Cc1ccc(Nc2cc(-c3cccc(Cl)c3)nc3c2CCC3)cc1 | 1990 nM |  | 98 nM | 133 nM |  | 
9 | NC(=O)Cc1ccc(Cc2cc(-c3cccc(Cl)c3)nc3c2CCC3)cc1 | 810 nM |  | 137 nM | 8.6 nM |  | 
10 | CCc1cc(Cc2ccc(CCO)cc2)nc(-c2cccc(Cl)c2)n1 | 534 nM |  | 584 nM | 2 nM |  | 
11 | CCc1nc(Nc2ccc(CCCO)cc2)nc(-c2cccc(Cl)c2)n1 | 27 nM |  | 11 nM | 0.2 nM |  | 
12 | CCc1nc(Nc2ccc(CCO)cc2)nc(-c2cccc(Cl)c2)n1 | 102 nM | 48 | 24 nM | 0.5 nM | 204 | 
13 | CCc1nc(Nc2ccc(C(=O)O)cc2)nc(-c2cccc(Cl)c2)n1 | 482 nM | 1 | 241 nM | 213 nM | 2 | 
14 | CCc1cc(Oc2ccc(CCO)cc2)nc(-c2cccc(Cl)c2)n1 | 251 nM |  | 58 nM | 1.8 nM |  | 
15 | OCCc1ccc(Nc2cc(-c3cccc(Cl)c3)nc3c2CCC3)cc1 | 2110 nM | 60 | 562 nM | 9 nM | 226 | 
16 | COc1ccc(C2CNC(=O)C2)cc1OC1CCCC1 (stereo not drawn) [ROLIPRAM] |  |  |  |  |  | Activity (Mus musculus [6]): Active; Activity (Mus musculus [7]): Toxic
17 | CCc1nc(Nc2ccc(CC(N)=O)cc2)nc(-c2cccc(Cl)c2)n1 | 203 nM | 10 | 48 nM | 5 nM | 41 | 
18 | O=C(O)Cc1ccc(Nc2cc(-c3cccc(Cl)c3)nc3c2CCC3)cc1 |  | 1 | 1640 nM | 1160 nM |  | 
19 | CCc1nc(Nc2ccc(C(N)=O)cc2)nc(-c2cccc(Cl)c2)n1 | 252 nM | 2 | 44 nM | 22 nM | 11 | 
20 | CCc1nc(Nc2ccc(CO)cc2)nc(-c2cccc(Cl)c2)n1 | 351 nM |  | 105 nM | 12 nM |  | 
21 | CN(C)C(=O)Cc1ccc(Nc2cc(-c3cccc(Cl)c3)nc3c2CCC3)cc1 | 914 nM |  | 356 nM | 51 nM |  | 
22 | CN(c1ccc(CC(N)=O)cc1)c1cc(-c2cccc(Cl)c2)nc2c1CCC2 |  |  | 3290 nM | 733 nM |  | 
23 | CCc1cc(Cc2ccc(CC(=O)NCCO)cc2)nc(-c2cccc(Cl)c2)n1 | 885 nM |  | 128 nM | 0.8 nM |  | Activity (Mus musculus [8]): Active; remaining at 0.5 h, 1 µM [9]: 36%; PPB [10]: 99.6 to 99.8%; fraction unbound [11]: 0.002 to 0.004; fraction unbound [12]: 0.002 to 0.004; fraction unbound [13]: 0.002 to 0.004; IC50 (Cytochrome P450 3A4): 3100 nM; Imax [14]: 88%; Kinetic_solubility [15]: 29 µM
24 | NC(=O)CCc1ccc(Nc2cc(-c3cccc(Cl)c3)nc3c2CCC3)cc1 | 1280 nM |  | 166 nM | 35 nM |  | 
25 | CCc1nc(Nc2ccc(CC(=O)O)cc2)nc(-c2cccc(Cl)c2)n1 | 4040 nM | 1 | 781 nM | 681 nM | 6 | 
